Data as given in ChEMBL document CHEMBL4028872, “Structure-Activity Relationship, Pharmacological Characterization, and Molecular Modeling of Noncompetitive Inhibitors of the Betaine/γ-Aminobutyric Acid Transporter 1 (BGT1)” (J Med Chem, 2017).
Calls of active or inactive are those of the source. The rule behind the calls is not given here.

Key:
Homo sapiens = species on record: Homo sapiens; assay: Binding affinity to sigma receptor (unknown origin)
[1] = molecular target: Sodium- and chloride-dependent betaine transporter (Homo sapiens, UniProt P48065, V336A); assay: Inhibition of human BGT1 V336A mutant expressed in tsA201 cells assessed as reduction in [3H]GABA uptake after 3 mins by scintillation counting method; assay type: cell-based
Chain of Sodium- and chloride-dependent betaine transporter (Homo sapiens, UniProt P48065, V336A) (P48065 whole entry V336A): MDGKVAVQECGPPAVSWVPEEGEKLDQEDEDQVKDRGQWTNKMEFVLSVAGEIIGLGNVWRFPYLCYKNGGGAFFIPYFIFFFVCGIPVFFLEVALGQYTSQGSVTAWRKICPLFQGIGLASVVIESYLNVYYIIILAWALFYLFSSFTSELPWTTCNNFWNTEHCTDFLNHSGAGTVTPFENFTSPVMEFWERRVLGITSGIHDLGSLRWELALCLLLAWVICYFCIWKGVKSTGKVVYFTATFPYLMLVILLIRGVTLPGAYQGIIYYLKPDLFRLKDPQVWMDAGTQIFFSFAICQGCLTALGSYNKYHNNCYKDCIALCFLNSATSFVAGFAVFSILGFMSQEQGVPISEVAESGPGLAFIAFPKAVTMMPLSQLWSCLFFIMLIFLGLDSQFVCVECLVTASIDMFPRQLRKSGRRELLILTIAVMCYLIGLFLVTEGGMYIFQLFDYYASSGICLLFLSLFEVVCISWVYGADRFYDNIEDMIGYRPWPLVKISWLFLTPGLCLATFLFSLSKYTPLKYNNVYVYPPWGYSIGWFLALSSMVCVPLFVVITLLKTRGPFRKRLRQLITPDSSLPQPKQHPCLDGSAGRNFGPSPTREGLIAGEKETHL
Summary of the method: (§1)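 Site-directed mutant transporters transiently transfected (PolyFect) into tsA201 cells, plated and used about 24 h later. Cells were washed with HBSS containing 20 mM HEPES, 1 mM CaCl2 and 1 mM MgCl2, pH 7.4. IC50 was taken from variable-slope sigmoidal fits. Triplicates, at least three independent experiments.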

[2] = molecular target: T1, Sodium- and chloride-dependent betaine transporter (Homo sapiens, UniProt P48065); assay: Inhibition of human BGT1/human GAT3 chimera D expresses in tsA201 cells assessed as reduction in [3H]GABA uptake after 3 mins by scintillation counting method; assay type: cell-based
T1 sequence (P48065 whole entry, looked up): as the sequence (P48065 whole entry V336A) above, with A336V counted along it
Summary of the method: (§2)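 BGT1/GAT3 chimeric constructs transiently expressed in tsA201 cells. After about 24 h, cells were washed in HEPES-buffered HBSS (1 mM CaCl2, 1 mM MgCl2, pH 7.4). IC50 came from variable-slope sigmoidal regression. Triplicates, at least two independent experiments.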

[3] = molecular target: Sodium- and chloride-dependent betaine transporter (Homo sapiens, UniProt P48065, C382T); assay: Inhibition of human BGT1 C382T mutant expressed in tsA201 cells assessed as reduction in [3H]GABA uptake after 3 mins by scintillation counting method; assay type: cell-based; summary of the method: as §1
[4] = molecular target: Sodium- and chloride-dependent betaine transporter (Homo sapiens, UniProt P48065, K317R); assay: Inhibition of human BGT1 K317R mutant expressed in tsA201 cells assessed as reduction in [3H]GABA uptake after 3 mins by scintillation counting method; assay type: cell-based; summary of the method: as §1
[5] = molecular target: Sodium- and chloride-dependent betaine transporter (Homo sapiens, UniProt P48065, A328G); assay: Inhibition of human BGT1 A328G mutant expressed in tsA201 cells assessed as reduction in [3H]GABA uptake after 3 mins by scintillation counting method; assay type: cell-based; summary of the method: as §1
[6] = molecular target: Sodium- and chloride-dependent betaine transporter (Homo sapiens, UniProt P48065, H312N); assay: Inhibition of human BGT1 H312N mutant expressed in tsA201 cells assessed as reduction in [3H]GABA uptake after 3 mins by scintillation counting method; assay type: cell-based; summary of the method: as §1
[7] = molecular target: Sodium- and chloride-dependent betaine transporter (Homo sapiens, UniProt P48065, F324C); assay: Inhibition of human BGT1 F324C mutant expressed in tsA201 cells assessed as reduction in [3H]GABA uptake after 3 mins by scintillation counting method; assay type: cell-based; summary of the method: as §1
[8] = molecular target: Sodium- and chloride-dependent betaine transporter (Homo sapiens, UniProt P48065, Q378P); assay: Inhibition of human BGT1 Q378P mutant expressed in tsA201 cells assessed as reduction in [3H]GABA uptake after 3 mins by scintillation counting method; assay type: cell-based; summary of the method: as §1
Chain of Sodium- and chloride-dependent betaine transporter (Homo sapiens, UniProt P48065, Q378P) (P48065 whole entry Q378P): as the sequence (P48065 whole entry V336A) above, with A336V, Q378P counted along it

[9] = molecular target: Sodium- and chloride-dependent betaine transporter (Homo sapiens, UniProt P48065, S353A); assay: Inhibition of human BGT1 S353A mutant expressed in tsA201 cells assessed as reduction in [3H]GABA uptake after 3 mins by scintillation counting method; assay type: cell-based; summary of the method: as §1
[10] = molecular target: T1, Sodium- and chloride-dependent betaine transporter; assay: Inhibition of human BGT1/human GAT3 chimera C expresses in tsA201 cells assessed as reduction in [3H]GABA uptake after 3 mins by scintillation counting method; assay type: cell-based; summary of the method: as §2
[11] = molecular target: Sodium- and chloride-dependent betaine transporter (Homo sapiens, UniProt P48065, A321M); assay: Inhibition of human BGT1 A321M mutant expressed in tsA201 cells assessed as reduction in [3H]GABA uptake after 3 mins by scintillation counting method; assay type: cell-based; summary of the method: as §1
[12] = molecular target: Sodium- and chloride-dependent betaine transporter (Homo sapiens, UniProt P48065, I340V); assay: Inhibition of human BGT1 I340V mutant expressed in tsA201 cells assessed as reduction in [3H]GABA uptake after 3 mins by scintillation counting method; assay type: cell-based; summary of the method: as §1
Chain of Sodium- and chloride-dependent betaine transporter (Homo sapiens, UniProt P48065, I340V) (P48065 whole entry I340V): as the sequence (P48065 whole entry V336A) above, with A336V, I340V counted along it

[13] = molecular target: Sodium- and chloride-dependent betaine transporter (Homo sapiens, UniProt P48065, K310N); assay: Inhibition of human BGT1 K310N mutant expressed in tsA201 cells assessed as reduction in [3H]GABA uptake after 3 mins by scintillation counting method; assay type: cell-based; summary of the method: as §1
[14] = molecular target: Sodium- and chloride-dependent betaine transporter (Homo sapiens, UniProt P48065, S345A); assay: Inhibition of human BGT1 S345A mutant expressed in tsA201 cells assessed as reduction in [3H]GABA uptake after 3 mins by scintillation counting method; assay type: cell-based; summary of the method: as §1
[15] = molecular target: Sodium- and chloride-dependent betaine transporter (Homo sapiens, UniProt P48065, I386M); assay: Inhibition of human BGT1 I386M mutant expressed in tsA201 cells assessed as reduction in [3H]GABA uptake after 3 mins by scintillation counting method; assay type: cell-based; summary of the method: as §1
[16] = molecular target: Sodium- and chloride-dependent betaine transporter (Homo sapiens, UniProt P48065, Q346Y); assay: Inhibition of human BGT1 Q346Y mutant expressed in tsA201 cells assessed as reduction in [3H]GABA uptake after 3 mins by scintillation counting method; assay type: cell-based; summary of the method: as §1
[17] = molecular target: Sodium- and chloride-dependent betaine transporter (Homo sapiens, UniProt P48065, S381A); assay: Inhibition of human BGT1 S381A mutant expressed in tsA201 cells assessed as reduction in [3H]GABA uptake after 3 mins by scintillation counting method; assay type: cell-based; summary of the method: as §1
Chain of Sodium- and chloride-dependent betaine transporter (Homo sapiens, UniProt P48065, S381A) (P48065 whole entry S381A): as the sequence (P48065 whole entry V336A) above, with A336V, S381A counted along it

[18] = molecular target: Sodium- and chloride-dependent betaine transporter (Homo sapiens, UniProt P48065, F367Y); assay: Inhibition of human BGT1 F367Y mutant expressed in tsA201 cells assessed as reduction in [3H]GABA uptake after 3 mins by scintillation counting method; assay type: cell-based; summary of the method: as §1
Chain of Sodium- and chloride-dependent betaine transporter (Homo sapiens, UniProt P48065, F367Y) (P48065 whole entry F367Y): as the sequence (P48065 whole entry V336A) above, with A336V, F367Y counted along it

[19] = molecular target: Sodium- and chloride-dependent betaine transporter (Homo sapiens, UniProt P48065, F295Y); assay: Inhibition of human BGT1 F295Y mutant expressed in tsA201 cells assessed as reduction in [3H]GABA uptake after 3 mins by scintillation counting method; assay type: cell-based; summary of the method: as §1
Chain of Sodium- and chloride-dependent betaine transporter (Homo sapiens, UniProt P48065, F295Y) (P48065 whole entry F295Y): as the sequence (P48065 whole entry V336A) above, with F295Y, A336V counted along it

[20] = molecular target: 5-hydroxytryptamine receptor 1D (Homo sapiens) (UniProt P28221); assay: Displacement of [3H]GR125743 from human 5-HT1D receptor expressed in HEKT cell membranes at 10 uM after 90 mins by scintillation counting method
[21] = molecular target: Alpha-2C adrenergic receptor (Homo sapiens) (UniProt P18825); assay: Displacement of [3H]rauwolscine from human alpha-2C adrenergic receptor expressed in MDCK cell membranes at 10 uM after 90 mins by scintillation counting method
[22] = molecular target: Histamine H1 receptor (Homo sapiens) (UniProt P35367); assay: Displacement of [3H]pyrilamine from human histamine H1 receptor expressed in HEK cell membranes at 10 uM after 90 mins by scintillation counting method
[23] = molecular target: Sodium- and chloride-dependent betaine transporter (Homo sapiens, UniProt P48065, V337I); assay: Inhibition of human BGT1 V337I mutant expressed in tsA201 cells assessed as reduction in [3H]GABA uptake after 3 mins by scintillation counting method; assay type: cell-based; summary of the method: as §1
Chain of Sodium- and chloride-dependent betaine transporter (Homo sapiens, UniProt P48065, V337I) (P48065 whole entry V337I): as the sequence (P48065 whole entry V336A) above, with A336V, V337I counted along it

O=C(NC1CCN(Cc2ccccc2)CC1)c1ccc(Cl)nc1Cl
Activity (Homo sapiens): Active

O=C(NC1CCN(Cc2ccccc2)CC1)c1ccc(Cl)cc1Cl
IC50 ([1]; read-out: IC50): 2 µM | IC50 ([1]; read-out: pIC50 (converted)): 1.66 µM | IC50 [2]: 2 µM | pIC50 [2]: 5.79 | IC50 [3]: 15 µM | IC50 [4]: 13 µM | IC50 [5]: 7 µM | IC50 [6]: 8 µM | IC50 [7]: 6 µM | IC50 [8]: 14 µM | IC50 [9]: 17 µM | IC50 [10]: 58 µM | pIC50 [10]: 4.6 | IC50 [11]: 5 µM | IC50 ([12]; read-out: IC50): 8 µM | IC50 ([12]; read-out: pIC50 (converted)): 5.89 µM | IC50 [13]: 10 µM | IC50 [14]: 21 µM | IC50 [15]: 7 µM | IC50 [16]: 14 µM | IC50 [17]: 13 µM | IC50 ([18]; read-out: IC50): 5 µM | IC50 ([18]; read-out: pIC50 (converted)): 6.03 µM | IC50 ([19]; read-out: IC50): 5 µM | IC50 ([19]; read-out: pIC50 (converted)): 4.07 µM | inhibition [20]: Active | inhibition [21]: Active | inhibition [22]: Active | IC50 ([23]; read-out: IC50): 6 µM | IC50 ([23]; read-out: pIC50 (converted)): 4.9 µM
